Experiment [1] has as its target Mu-type opioid receptor (Homo sapiens) (UniProt P35372). As to the kind of experiment: Intrinsic activity at human […] mu receptor expressed in CHO cells upto 10 uM by [35S]GTP-gamma-S assay. Type of experiment: functional, cell-based. A digest of the protocol: (§1)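 Screened at 10 μM for agonist or inverse-agonist activity on CHO membrane homogenates expressing human δ, κ or μ receptor; 0.1 nM [35S]GTPγS, 1 μM GDP, 50 mM HEPES pH 7.4, 1 h room temperature, duplicates; bound label separated by vacuum filtration over GF-B, scintillation counted, normalized to vehicle basal binding; subtype-selective agonist run as positive control.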

The nature of experiment [2]: Selectivity for antagonist activity at human delta opioid receptor to kappa opioid receptor expressed in CHO cells by [35S]GTP-gamma-S assay. The class given is functional.
The nature of experiment [3]: Binding affinity to opiate receptor.
Experiment [4] is described as follows: Selectivity for antagonist activity at human mu opioid receptor to kappa opioid receptor expressed in CHO cells by [35S]GTP-gamma-S assay. Type of experiment: functional.
Experiment [5] deals with T1, Delta-type opioid receptor (Homo sapiens, UniProt P41143). As to the kind of experiment: Antagonist activity at human delta opioid receptor expressed in CHO cells by [35S]GTPgammaS assay. Type of experiment: functional, cell-based. A digest of the protocol: (§2)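 Ke from rightward shift of the agonist concentration–response curve (DAMGO μ, DPDPE δ, U69,593 κ) by one fixed concentration of test compound; membranes from stably transfected CHO cells, 0.1 nM [35S]GTPγS, 10 μM GDP, 50 mM HEPES pH 7.4, 1 h room temperature, duplicates, filtration then scintillation counting; EC50s by three-parameter logistic fit, Ke = [L]/[(A′/A) − 1].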
T1 sequence (P41143 whole entry): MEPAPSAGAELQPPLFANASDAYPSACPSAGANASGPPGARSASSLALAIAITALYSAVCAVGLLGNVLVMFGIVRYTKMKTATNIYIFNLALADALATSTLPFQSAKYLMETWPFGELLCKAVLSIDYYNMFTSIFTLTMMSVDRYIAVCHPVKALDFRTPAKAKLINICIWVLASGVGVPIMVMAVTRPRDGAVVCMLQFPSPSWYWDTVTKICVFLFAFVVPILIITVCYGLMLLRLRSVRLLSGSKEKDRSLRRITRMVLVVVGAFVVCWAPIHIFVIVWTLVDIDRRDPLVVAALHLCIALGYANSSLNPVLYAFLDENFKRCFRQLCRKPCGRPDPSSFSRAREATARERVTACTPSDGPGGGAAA

Experiment [6] deals with T1, Delta-type opioid receptor. As to the kind of experiment: Intrinsic activity at human delta opioid receptor expressed in CHO cells upto 10 uM by [35S]GTP-gamma-S assay. The class given is functional, cell-based. A digest of the protocol: as §1
Experiment [7] addresses Kappa-type opioid receptor (Homo sapiens) (UniProt P41145). Briefly: Antagonist activity at human kappa opioid receptor expressed in CHO cells by [35S]GTP-gamma-S assay. The class given is functional, cell-based. A digest of the protocol:
as §2

For experiment [8], the target named is Mu-type opioid receptor (Homo sapiens) (UniProt P35372). Briefly: Antagonist activity at human mu opioid receptor expressed in CHO cells by [35S]GTP-gamma-S assay. Type of experiment: functional, cell-based.
Mu-type opioid receptor (Homo sapiens), sequence (P35372 whole entry): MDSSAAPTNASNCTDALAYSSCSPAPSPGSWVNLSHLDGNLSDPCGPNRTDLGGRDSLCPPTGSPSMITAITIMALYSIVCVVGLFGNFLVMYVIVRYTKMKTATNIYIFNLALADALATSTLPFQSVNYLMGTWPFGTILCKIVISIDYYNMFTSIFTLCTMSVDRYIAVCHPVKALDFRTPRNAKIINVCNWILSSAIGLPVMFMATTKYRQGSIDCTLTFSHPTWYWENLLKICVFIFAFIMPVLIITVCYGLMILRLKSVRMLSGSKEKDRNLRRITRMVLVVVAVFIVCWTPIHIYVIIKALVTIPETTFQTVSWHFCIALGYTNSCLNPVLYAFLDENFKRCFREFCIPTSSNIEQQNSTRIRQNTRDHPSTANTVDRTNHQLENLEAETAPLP
Experiment [9] addresses Kappa-type opioid receptor (Homo sapiens) (UniProt P41145). As to the kind of experiment: Intrinsic activity at human kappa opioid receptor expressed in CHO cells upto 10 uM by [35S]GTP-gamma-S assay. The class given is functional, cell-based. The essentials:
as §1

Experiment [10] is described as follows: Agonist activity at opioid receptor relative to U69,593. Type of experiment: functional.
For experiment [11], the target named is T1, Delta-type opioid receptor. As to the kind of experiment: Binding affinity to delta opioid receptor.

Activity calls are given as the source filed them. The rule behind the calls is not given here.

Kappa-type opioid receptor (Homo sapiens), sequence (P41145 whole entry): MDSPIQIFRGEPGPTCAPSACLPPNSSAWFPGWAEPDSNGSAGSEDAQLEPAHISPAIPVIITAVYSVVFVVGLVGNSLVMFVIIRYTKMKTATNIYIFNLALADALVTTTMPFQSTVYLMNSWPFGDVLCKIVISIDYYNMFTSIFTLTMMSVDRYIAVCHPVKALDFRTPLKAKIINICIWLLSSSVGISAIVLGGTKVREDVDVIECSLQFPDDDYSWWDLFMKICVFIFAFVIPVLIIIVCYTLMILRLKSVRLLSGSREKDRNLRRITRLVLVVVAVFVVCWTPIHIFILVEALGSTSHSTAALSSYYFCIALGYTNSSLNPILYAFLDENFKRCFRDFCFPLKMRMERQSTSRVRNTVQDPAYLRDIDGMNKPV

Regarding `O=C(O[C@@H]1Cc2c(O)cc(O)cc2O[C@@H]1c1ccc(O)c(O)c1)c1cc(O)c(O)c(O)c1` [EPICATECHIN GALLATE], the Intrinsic activity result in [1], in experiment [6] and in experiment [9] was “inactive” throughout. The “Ratio Ki” value in [2] is 0.89. In experiment [3], this molecule gave an IC50 of 0.036 µM. Also, the Antagonist selectivity ratio in [4] was found to be 0.79. The Ke in experiment [5] was 1700 nM; in experiment [7], 1900 nM; in [8] it was 1500 nM.

In the case of `O=C1C[C@@H](c2ccc(O)cc2)Oc2cc(O)cc(O)c21` [NARINGENIN], in experiment [2], the “Ratio Ki” value came to 2.2. Also, the Antagonist selectivity ratio in experiment [4] was 1.4. Further, the results for the Ke in experiment [5], in experiment [7] and in experiment [8] were 3680 nM, 1700 nM and 2300 nM, respectively.

`CC(C)[C@@H](CN1CC[C@@](C)(c2cccc(O)c2)[C@@H](C)C1)NC(=O)[C@H]1Cc2ccc(O)cc2CN1` [JDTIC]: the “Ratio Ki” value in experiment [2] is 3800. For the same molecule, the Antagonist selectivity ratio in experiment [4] worked out at 1250.

`O=c1cc(-c2ccc(O)cc2)oc2cc(O)cc(O)c12` [APIGENIN]: the Intrinsic activity entry in experiment [1], in [6] and in experiment [9] was “inactive” each time. Moreover, the “Ratio Ki” value in experiment [2] is recorded as 2.4. The Antagonist selectivity ratio in experiment [4] was determined as 1. For the same molecule, the values for the Ke in [5], in [7] and in experiment [8] were 970 nM, 410 nM and 410 nM, respectively.

`Oc1cc(O)c2c(c1)O[C@@H](c1ccc(O)c(O)c1)[C@H](O)C2` [(-)-CATECHIN]: the Emax in experiment [10] was 18%. Moreover, the “Ratio Ki” value in [2] amounted to 0.49. Further, the Antagonist selectivity ratio in [4] is 0.67. Also, the Ke was found to be 1770 nM in experiment [5], 3600 nM in [7] and 2400 nM in experiment [8].

Take `O=c1cc(-c2ccc(O)cc2)oc2cc(O)ccc12`: the “Ratio Ki” value in experiment [2] is 1.3. Moreover, in experiment [4], the Antagonist selectivity ratio turned out to be 0.3. Moreover, the values for the Ke in experiment [5], in experiment [7] and in experiment [8] were 2090 nM, 1610 nM and 480 nM, respectively.

Take `O=C1c2c(O)cc(O)cc2O[C@H](c2ccc(O)c(O)c2)[C@H]1O` [(+)-TAXIFOLIN]: in experiment [2], the “Ratio Ki” value worked out at 1.2. Moreover, the Antagonist selectivity ratio in experiment [4] turned out to be 0.93. Moreover, the Ke in experiment [5] is 3820 nM; in experiment [7], 3280 nM; in experiment [8], 3070 nM.

With `Oc1cc(O)c2c(c1)O[C@@H](c1ccc(O)c(O)c1)[C@@H](O)C2` [(+)-EPICATECHIN], the Intrinsic activity entry in experiment [10] was “inactive”. The “Ratio Ki” value in experiment [2] worked out at 0.37. In addition, the Antagonist selectivity ratio in experiment [4] came out at 0.52. Further, the Ke came to 2170 nM in experiment [5], 5810 nM in [7] and 3020 nM in experiment [8].

For `COc1ccc([C@@H]2CC(=O)c3c(O)cc(O)cc3O2)cc1O`, the Ke in [5], in [7] and in experiment [8] was more than 10000 nM each time.

`O=C1CC(c2ccc(O)cc2)Oc2ccccc21` (stereo not drawn) [4'-HYDROXY-FLAVANONE]: the “Ratio Ki” value in experiment [2] came to 6.3. Besides, the Antagonist selectivity ratio in experiment [4] worked out at 1.1. Further, the values for the Ke in [5], in [7] and in experiment [8] were 3490 nM, 550 nM and 590 nM, respectively.

Regarding `O=c1cc(-c2ccc(O)c(-c3c(O)cc(O)c4c(=O)cc(-c5ccc(O)cc5)oc34)c2)oc2cc(O)cc(O)c12` [AMENTOFLAVONE], the Intrinsic activity entry in experiment [1], in [6] and in experiment [9] was “inactive” throughout. For the same molecule, the “Ratio Ki” value in [2] was found to be 12. In addition, the Ki in experiment [11] turned out to be 0.036 µM. Also, the Antagonist selectivity ratio in [4] is listed as more than 20. Also, the figures for the Ke in experiment [5], in [7] and in experiment [8] were 6000 nM, 490 nM and more than 10000 nM, respectively.

For the molecule `O=c1c(O[C@@H]2O[C@H](CO)[C@H](O)[C@H](O)[C@H]2O)c(-c2ccc(O)c(O)c2)oc2cc(O)cc(O)c12` [HYPEROSIDE], the “Ratio Ki” value in experiment [2] is on record as 27. The Antagonist selectivity ratio in experiment [4] is recorded as 1.1. Further, the results for the Ke in experiment [5], in [7] and in experiment [8] were 9070 nM, 340 nM and 390 nM, respectively.

As for `Oc1ccc2c3c1O[C@H]1c4[nH]c5c(c4C[C@@]4(O)[C@@H](C2)N(CC2CC2)CC[C@]314)C[C@@]1(O)[C@H]2Cc3ccc(O)c4c3[C@@]1(CCN2CC1CC1)[C@H]5O4` [NORBINALTORPHIMINE], the “Ratio Ki” value in experiment [2] was 580. Besides, the Antagonist selectivity ratio in [4] turned out to be 520.

With `Oc1cc(O)c2c(c1)O[C@H](c1ccc(O)c(O)c1)[C@@H](O)C2` [CIANIDANOL], the Intrinsic activity entry in experiment [10] is “inactive”. Also, the “Ratio pKi” value in experiment [2] is listed as 3.7; in [4] it was more than 31. The Ke in experiment [5] is 1180 nM; in experiment [7] it was 320 nM; in experiment [8], more than 10000 nM.

Turning to `Oc1cc(O)c2c(c1)O[C@H](c1cc(O)c(O)c(O)c1)[C@H](O)C2` [EPIGALLOCATECHIN], the Intrinsic activity result in experiment [1], in experiment [6] and in experiment [9] was “inactive” in each case. Also, in experiment [2], the “Ratio Ki” value was determined as 8. The Antagonist selectivity ratio in experiment [4] turned out to be 1.2. For the same molecule, the Ke in experiment [5] is 1990 nM; in experiment [7], 250 nM; in [8], 300 nM.

Regarding `O=C(O[C@@H]1Cc2c(O)cc(O)cc2O[C@H]1c1ccc(O)c(O)c1)c1cc(O)c(O)c(O)c1` [(-)-CATECHINGALLATE], the Intrinsic activity entry in experiment [1], in [6] and in experiment [9] was “inactive” each time. Further, the “Ratio Ki” value in experiment [2] is on record as 4.3. Further, the Antagonist selectivity ratio in experiment [4] worked out at 0.95. Besides, the Ke in experiment [5] is 950 nM; in [7], 220 nM; in experiment [8] it was 210 nM.

For `Oc1cc(O)c2c(c1)O[C@H](c1ccc(O)c(O)c1)[C@H](O)C2`, the Intrinsic activity result in experiment [10] was “inactive”.
